Experimental data from ChEMBL document CHEMBL4261600 (Eur J Med Chem, 2018).

Legend:
[1] = MRT (0 to t) in beagle dog at 10 mg/kg, po by LC-MS/MS analysis; type: ADME, organism-based, Canis lupus familiaris; details: in vivo
[2] = target: Aurora kinase C (Homo sapiens) (UniProt Q9UQB9); test: Binding affinity to wild-type human full length AURKC (M1 to S275 residues) expressed in bacterial expression system assessed as remaining unbound target protein level at 1000 nM by Kinomescan method relative to control
Procedure, shortened: (§1)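 Single-point competition binding screen across a panel of 468 kinases and mutants, with the inhibitor at 1 μM. Binding is read out as percent of a DMSO control, and targets below 1 percent control were classed as strong binders.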

[3] = tested on: Tyrosine-protein kinase ABL1 (Homo sapiens), P00519 [H396P]; test: Binding affinity to human phosphorylated ABL1 H396P mutant (S229 to K512 residues) expressed in mammalian expression system assessed as remaining unbound target protein level at 1000 nM by Kinomescan method relative to control; procedure, shortened: as §1
[4] = tested on: Phosphatidylinositol 4,5-bisphosphate 3-kinase catalytic subunit alpha isoform (Homo sapiens), P42336 [I800L]; test: Binding affinity to human partial length PIK3CA I800L mutant (R108 to N1068 residues) expressed in mammalian expression system assessed as remaining unbound target protein level at 1000 nM by Kinomescan method relative to control
Sequence of Phosphatidylinositol 4,5-bisphosphate 3-kinase catalytic subunit alpha isoform (Homo sapiens), P42336 [I800L] (P42336 whole entry I800L, the tested form may be a part, canonical isoform): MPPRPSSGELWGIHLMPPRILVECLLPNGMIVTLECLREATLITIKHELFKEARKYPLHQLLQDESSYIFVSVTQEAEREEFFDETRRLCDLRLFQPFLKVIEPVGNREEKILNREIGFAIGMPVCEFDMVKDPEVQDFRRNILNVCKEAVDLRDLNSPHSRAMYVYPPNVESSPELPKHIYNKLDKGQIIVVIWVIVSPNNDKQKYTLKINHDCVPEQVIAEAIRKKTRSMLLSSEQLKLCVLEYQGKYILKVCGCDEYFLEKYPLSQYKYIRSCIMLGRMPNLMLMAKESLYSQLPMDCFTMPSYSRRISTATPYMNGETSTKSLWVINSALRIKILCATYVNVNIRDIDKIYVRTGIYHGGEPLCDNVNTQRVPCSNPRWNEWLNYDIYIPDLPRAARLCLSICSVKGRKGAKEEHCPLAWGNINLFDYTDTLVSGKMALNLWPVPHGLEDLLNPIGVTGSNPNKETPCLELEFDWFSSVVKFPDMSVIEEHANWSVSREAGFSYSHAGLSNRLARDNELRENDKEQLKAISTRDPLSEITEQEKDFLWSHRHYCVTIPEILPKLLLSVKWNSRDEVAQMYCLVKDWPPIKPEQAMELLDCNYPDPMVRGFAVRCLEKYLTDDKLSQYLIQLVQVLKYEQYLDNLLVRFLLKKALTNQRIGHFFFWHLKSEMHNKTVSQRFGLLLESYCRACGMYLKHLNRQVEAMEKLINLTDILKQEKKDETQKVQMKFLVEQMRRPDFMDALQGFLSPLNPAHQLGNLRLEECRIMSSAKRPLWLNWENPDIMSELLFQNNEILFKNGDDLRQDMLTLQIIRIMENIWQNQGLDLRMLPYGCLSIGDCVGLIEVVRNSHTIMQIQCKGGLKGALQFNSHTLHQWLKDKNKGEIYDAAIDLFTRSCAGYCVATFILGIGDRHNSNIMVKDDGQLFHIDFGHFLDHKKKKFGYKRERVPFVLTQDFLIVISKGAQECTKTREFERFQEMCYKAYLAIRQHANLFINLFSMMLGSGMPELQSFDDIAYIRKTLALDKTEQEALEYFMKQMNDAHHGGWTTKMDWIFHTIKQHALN
Procedure, shortened: (§2)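 KINOMEscan competition-binding profiling across the panel of 468 kinases and mutants, with inhibitor tested at 1 μM. Binding is expressed as percent of control, with DMSO as the reference control.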

[5] = tested on: Tyrosine-protein kinase ABL1 (Homo sapiens), P00519 [E255K]; test: Binding affinity to human phosphorylated ABL1 E255K mutant (S229 to K512 residues) expressed in mammalian expression system assessed as remaining unbound target protein level at 1000 nM by Kinomescan method relative to control; procedure, shortened: as §2
[6] = target: Fibroblast growth factor receptor 4 (Homo sapiens) (UniProt P22455); test: Binding affinity to wild-type human partial length FGFR4 (G402 to E713 residues) expressed in bacterial expression system assessed as remaining unbound target protein level at 1000 nM by Kinomescan method relative to control
[7] = target: Dual specificity protein kinase CLK3 (Homo sapiens) (UniProt P49761); test: Binding affinity to wild-type human full length CLK3 (M1 to R490 residues) expressed in bacterial expression system assessed as remaining unbound target protein level at 1000 nM by Kinomescan method relative to control; procedure, shortened: as §1
[8] = target: Tyrosine-protein kinase Fgr (Homo sapiens) (UniProt P09769); test: Binding affinity to wild-type human partial length FGR (L233 to T529 residues) expressed in bacterial expression system assessed as remaining unbound target protein level at 1000 nM by Kinomescan method relative to control
[9] = target: Mitogen-activated protein kinase 11 (Homo sapiens) (UniProt Q15759); test: Binding affinity to wild-type human full length p38-beta (M1 to Q364 residues) expressed in bacterial expression system assessed as remaining unbound target protein level at 1000 nM by Kinomescan method relative to control
Sequence of Mitogen-activated protein kinase 11 (Homo sapiens) (Q15759 whole entry, the tested form may be a part): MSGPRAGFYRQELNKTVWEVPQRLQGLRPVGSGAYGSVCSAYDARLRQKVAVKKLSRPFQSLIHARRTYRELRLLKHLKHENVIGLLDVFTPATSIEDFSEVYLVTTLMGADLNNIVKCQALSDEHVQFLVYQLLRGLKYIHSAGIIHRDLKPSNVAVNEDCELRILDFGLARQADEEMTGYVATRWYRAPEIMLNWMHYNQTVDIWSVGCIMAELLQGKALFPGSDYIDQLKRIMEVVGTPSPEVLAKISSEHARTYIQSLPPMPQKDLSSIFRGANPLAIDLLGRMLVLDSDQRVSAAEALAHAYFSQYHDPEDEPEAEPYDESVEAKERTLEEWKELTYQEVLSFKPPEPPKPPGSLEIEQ
Procedure, shortened: (§3)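 Profiled in a KINOMEscan binding panel with the inhibitor at a single concentration of 1 μM. Binding to each kinase was read out as percent of control, relative to a DMSO control. Strong binders were defined as those with a percent control value below 1.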

[10] = Antiproliferative activity against human MEC1 cells after 72 hrs by Celltiter-Glo assay; type: functional; details: MEC1, 72 h
Procedure, shortened: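 Cells seeded at 3000/well in 96-well plates, exposed to serially diluted compound for 72 h at 37 °C, 5% CO2. Viability read by CellTiter-Glo luminescence and normalized to DMSO control. GI50 derived from curve fit, mean of three independent measurements. Culture media: DMEM/10% FBS for adherent lines; IMDM for MV4-11 and MEC-1/2; RPMI 1640 for suspension lines and CHL.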

[11] = tested on: Epidermal growth factor receptor (Homo sapiens), P00533 [G719C]; test: Binding affinity to human partial length EGFR G719C mutant (R669 to V1011 residues) expressed in bacterial expression system assessed as remaining unbound target protein level at 1000 nM by Kinomescan method relative to control; procedure, shortened: as §2
[12] = target: BDNF/NT-3 growth factors receptor (Homo sapiens) (UniProt Q16620); test: Binding affinity to wild-type human partial length TRKB (Q547 to G838 residues) expressed in mammalian expression system assessed as remaining unbound target protein level at 1000 nM by Kinomescan method relative to control
Sequence of BDNF/NT-3 growth factors receptor (Homo sapiens) (Q16620 32-822 limits assumed): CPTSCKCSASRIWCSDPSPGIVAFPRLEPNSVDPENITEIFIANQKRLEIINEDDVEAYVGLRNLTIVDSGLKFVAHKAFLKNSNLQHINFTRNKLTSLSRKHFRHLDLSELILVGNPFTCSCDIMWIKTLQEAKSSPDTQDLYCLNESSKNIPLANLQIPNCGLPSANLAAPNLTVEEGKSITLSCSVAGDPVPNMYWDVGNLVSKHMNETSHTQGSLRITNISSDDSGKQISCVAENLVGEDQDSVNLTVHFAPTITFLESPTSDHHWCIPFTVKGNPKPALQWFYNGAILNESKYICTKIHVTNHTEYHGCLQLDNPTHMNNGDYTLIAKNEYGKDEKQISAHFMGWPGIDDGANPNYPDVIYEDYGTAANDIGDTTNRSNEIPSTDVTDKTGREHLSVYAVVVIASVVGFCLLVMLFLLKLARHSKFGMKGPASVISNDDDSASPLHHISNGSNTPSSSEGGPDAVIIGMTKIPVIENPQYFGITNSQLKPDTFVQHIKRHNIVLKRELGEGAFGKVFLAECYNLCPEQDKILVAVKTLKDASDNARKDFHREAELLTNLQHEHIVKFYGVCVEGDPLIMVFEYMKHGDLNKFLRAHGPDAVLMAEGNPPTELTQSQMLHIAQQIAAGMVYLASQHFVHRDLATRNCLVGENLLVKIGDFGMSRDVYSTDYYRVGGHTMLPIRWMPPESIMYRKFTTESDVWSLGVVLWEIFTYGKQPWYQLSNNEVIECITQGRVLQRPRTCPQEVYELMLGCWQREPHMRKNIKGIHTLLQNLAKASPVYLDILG

[13] = target: Dual specificity protein kinase CLK1 (Homo sapiens) (UniProt P49759); test: Binding affinity to wild-type human full length CLK1 (M1 to I484 residues) expressed in bacterial expression system assessed as remaining unbound target protein level at 1000 nM by Kinomescan method relative to control
Sequence of Dual specificity protein kinase CLK1 (Homo sapiens) (P49759 whole entry, looked up, the tested form may be a part): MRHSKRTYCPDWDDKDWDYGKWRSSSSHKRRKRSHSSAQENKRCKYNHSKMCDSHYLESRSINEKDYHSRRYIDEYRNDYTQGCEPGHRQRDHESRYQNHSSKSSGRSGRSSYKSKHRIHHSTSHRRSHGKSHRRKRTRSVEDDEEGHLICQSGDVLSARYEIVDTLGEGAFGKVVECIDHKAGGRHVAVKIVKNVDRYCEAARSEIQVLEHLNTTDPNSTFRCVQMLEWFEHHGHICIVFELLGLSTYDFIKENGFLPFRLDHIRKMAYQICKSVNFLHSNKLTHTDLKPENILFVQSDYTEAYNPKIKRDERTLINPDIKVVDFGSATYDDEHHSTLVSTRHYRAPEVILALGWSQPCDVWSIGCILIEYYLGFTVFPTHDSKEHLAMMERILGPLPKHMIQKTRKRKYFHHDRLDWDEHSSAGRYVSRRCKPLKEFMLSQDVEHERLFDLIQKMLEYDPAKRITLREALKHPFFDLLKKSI
Procedure, shortened: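 KINOMEscan competitive binding profile at 1 μM inhibitor. Remaining target binding reported as percent of DMSO control.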

[14] = target: Cyclin-dependent kinase 9 (Homo sapiens, UniProt P50750); test: Inhibition of CDK9 in human HL60 cells assessed as decrease in RNA polymerase 2 phosphorylation at Ser 2 residues in CTD domain after 2 hrs by immunoblotting analysis; type: cell-based
Sequence of Cyclin-dependent kinase 9 (P50750 whole entry, the tested form may be a part): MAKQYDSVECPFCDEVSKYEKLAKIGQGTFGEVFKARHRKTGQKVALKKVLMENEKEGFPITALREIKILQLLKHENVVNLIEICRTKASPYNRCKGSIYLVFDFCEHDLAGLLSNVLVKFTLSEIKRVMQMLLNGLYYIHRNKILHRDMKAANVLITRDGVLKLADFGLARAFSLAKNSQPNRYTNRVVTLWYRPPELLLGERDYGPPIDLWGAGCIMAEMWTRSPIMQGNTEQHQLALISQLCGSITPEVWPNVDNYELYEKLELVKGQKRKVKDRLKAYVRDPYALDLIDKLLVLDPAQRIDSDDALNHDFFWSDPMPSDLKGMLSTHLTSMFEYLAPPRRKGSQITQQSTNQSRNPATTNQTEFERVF

[15] = target: Ribosomal protein S6 kinase alpha-3 (Homo sapiens) (UniProt P51812); test: Binding affinity to wild-type human partial length C-terminal RSK2 kinase domain 2 (V402 to S715 residues) expressed in mammalian expression system assessed as remaining unbound target protein level at 1000 nM by Kinomescan method relative to control; procedure, shortened: as §3
[16] = Half life in beagle dog at 2 mg/kg, iv by LC-MS/MS analysis; type: ADME, organism-based, Canis lupus familiaris; details: in vivo
[17] = target: Tyrosine-protein kinase JAK3 (Homo sapiens) (UniProt P52333); test: Binding affinity to wild-type human partial length JAK3 JH1 catalytic domain (I781 to S1124 residues) expressed in mammalian expression system assessed as remaining unbound target protein level at 1000 nM by Kinomescan method relative to control
Sequence of Tyrosine-protein kinase JAK3 (Homo sapiens) (P52333 whole entry, the tested form may be a part): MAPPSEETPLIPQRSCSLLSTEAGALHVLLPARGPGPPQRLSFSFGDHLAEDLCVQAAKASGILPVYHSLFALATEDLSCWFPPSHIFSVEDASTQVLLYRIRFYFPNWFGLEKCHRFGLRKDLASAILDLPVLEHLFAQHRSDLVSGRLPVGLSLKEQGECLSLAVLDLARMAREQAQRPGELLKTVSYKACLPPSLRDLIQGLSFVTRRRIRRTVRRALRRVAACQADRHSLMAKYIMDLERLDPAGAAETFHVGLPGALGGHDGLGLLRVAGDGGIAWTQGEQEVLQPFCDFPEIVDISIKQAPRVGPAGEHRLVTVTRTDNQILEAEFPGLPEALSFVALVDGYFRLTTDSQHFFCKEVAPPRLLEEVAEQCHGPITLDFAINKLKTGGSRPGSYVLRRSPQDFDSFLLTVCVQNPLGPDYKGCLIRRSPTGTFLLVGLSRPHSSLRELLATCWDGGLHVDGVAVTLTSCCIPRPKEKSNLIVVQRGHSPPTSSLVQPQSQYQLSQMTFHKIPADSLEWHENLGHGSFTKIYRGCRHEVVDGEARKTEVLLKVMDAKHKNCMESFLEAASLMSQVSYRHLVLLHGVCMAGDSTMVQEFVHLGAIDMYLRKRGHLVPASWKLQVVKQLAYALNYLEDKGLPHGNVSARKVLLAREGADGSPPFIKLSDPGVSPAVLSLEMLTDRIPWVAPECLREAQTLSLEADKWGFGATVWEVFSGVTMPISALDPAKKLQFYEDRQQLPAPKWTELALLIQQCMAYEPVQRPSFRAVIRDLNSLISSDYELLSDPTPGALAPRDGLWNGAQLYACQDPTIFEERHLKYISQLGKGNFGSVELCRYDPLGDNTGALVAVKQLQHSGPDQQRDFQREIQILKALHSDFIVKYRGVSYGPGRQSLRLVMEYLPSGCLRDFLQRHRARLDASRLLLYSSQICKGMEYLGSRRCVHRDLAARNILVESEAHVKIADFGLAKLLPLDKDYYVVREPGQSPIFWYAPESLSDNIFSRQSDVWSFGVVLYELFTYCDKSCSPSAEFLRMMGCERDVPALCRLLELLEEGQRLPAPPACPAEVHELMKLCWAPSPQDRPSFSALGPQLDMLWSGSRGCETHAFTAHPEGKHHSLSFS

[18] = Half life in Sprague-Dawley rat at 3 mg/kg, iv by LC-MS/MS analysis; type: ADME, organism-based; details: in vivo
[19] = target: cAMP-dependent protein kinase catalytic subunit alpha (Homo sapiens) (UniProt P17612); test: Binding affinity to wild-type human partial length PKAC-alpha (G10 to F351 residues) expressed in bacterial expression system assessed as remaining unbound target protein level at 1000 nM by Kinomescan method relative to control
[20] = target: LIM domain kinase 1 (Homo sapiens) (UniProt P53667); test: Binding affinity to wild-type human full length LIMK1 (M1 to D647 residues) expressed in bacterial expression system assessed as remaining unbound target protein level at 1000 nM by Kinomescan method relative to control; procedure, shortened: as §1
Sequence of LIM domain kinase 1 (Homo sapiens) (P53667 whole entry, looked up, the tested form may be a part): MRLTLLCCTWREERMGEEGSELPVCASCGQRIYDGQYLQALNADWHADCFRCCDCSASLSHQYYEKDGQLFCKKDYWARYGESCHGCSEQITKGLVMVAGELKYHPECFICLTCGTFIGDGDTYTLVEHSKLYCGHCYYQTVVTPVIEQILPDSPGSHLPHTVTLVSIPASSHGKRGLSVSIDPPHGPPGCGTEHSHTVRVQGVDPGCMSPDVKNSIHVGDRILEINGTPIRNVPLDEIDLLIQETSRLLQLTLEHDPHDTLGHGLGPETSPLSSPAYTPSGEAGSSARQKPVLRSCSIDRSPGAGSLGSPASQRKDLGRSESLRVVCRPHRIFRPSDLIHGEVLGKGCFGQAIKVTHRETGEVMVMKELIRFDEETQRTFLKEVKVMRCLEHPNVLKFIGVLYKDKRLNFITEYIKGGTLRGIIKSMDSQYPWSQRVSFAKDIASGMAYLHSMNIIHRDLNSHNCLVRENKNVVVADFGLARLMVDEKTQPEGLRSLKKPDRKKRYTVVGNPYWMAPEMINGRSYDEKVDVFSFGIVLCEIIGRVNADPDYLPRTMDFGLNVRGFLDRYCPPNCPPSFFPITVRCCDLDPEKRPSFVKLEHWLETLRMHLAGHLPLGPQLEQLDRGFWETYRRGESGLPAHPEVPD

[21] = target: Receptor-interacting serine/threonine-protein kinase 4 (Homo sapiens) (UniProt P57078); test: Binding affinity to wild-type human partial length RIPK4 (M1 to V303 residues) expressed in mammalian expression system assessed as remaining unbound target protein level at 1000 nM by Kinomescan method relative to control

COCCN[C@H]1CC[C@H](Nc2cc(-c3csc(NCC4(C#N)CCOCC4)n3)c(Cl)cn2)CC1
MRT last [1]: 3.59 h | Activity [2]: 100% | Activity [3]: 95% | Activity [4]: 90% | Activity [5]: 72% | Activity [6]: 100% | Activity [7]: 92% | Activity [8]: 90% | Activity [9]: 85% | GI50 [10]: 11 to 37 nM | Activity [11]: 98% | Activity [12]: 79% | Activity [13]: 18% | EC50 [14]: < 100 nM | inhibition [14]: Dose-dependent effect | Activity [15]: 98% | half-life [16]: 13.1 h | Activity [17]: 92% | half-life [18]: 6.8 h | Activity [19]: 87% | Activity [20]: 90% | Activity [21]: 100%
